Reference: ChEMBL document CHEMBL1146838, “4-Hydroxy-3-methyl-6-phenylbenzofuran-2-carboxylic acid ethyl ester derivatives as potent anti-tumor agents” (Bioorg Med Chem Lett, 2004)
≈ marks a conversion by molar mass, not a printed value.

Each molecule was assayed on WI-38 VA13 (assay: Cytotoxicity against VA13 cell line; Expressed as effective concentration). Details: Homo sapiens.
Format: functional, cell-based
Procedure, shortened: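 Human tumorigenic VA13 cells grown in MEM-E with penicillin/streptomycin and 10% fetal calf serum, seeded at 1.5–3.0×10³ cells/well, cultured 2–3 days. Compounds in DMSO (final <0.5%) added for 24 h, then washed out and cells cultured a further 3 days in fresh medium. XTT with phenazine methosulfate added for 2.5 h, OD450 read. Viability computed relative to untreated and cell-free blanks; EC50 taken from dose–response curve.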

Going from `Cc1c(C(=O)NCCc2ccccn2)oc2cc(-c3ccccc3)cc(O)c12` to `Cc1c(C(=O)c2ccccn2)oc2cc(-c3ccccc3)cc(O)c12`, the EC50 falls from 1.5 µg/mL (≈ 4.03 µM) to 0.6 µg/mL (≈ 1.82 µM) (2.5-fold).

First: CCOC(=O)c1oc2cc(-c3ccccc3)cc(O)c2c1C
Second: CCC(=O)c1oc2cc(-c3ccccc3)cc(O)c2c1C
The EC50 of the first is 6.8-fold lower: 0.04 µg/mL (≈ 0.135 µM) for the first, 0.27 µg/mL (≈ 0.963 µM) for the second.

`COc1ccccc1C(=O)c1oc2cc(-c3ccccc3)cc(O)c2c1C` and `COCc1ccccc1C(=O)c1oc2cc(-c3ccccc3)cc(O)c2c1C` are within 1.5-fold of each other in EC50: 0.09 µg/mL (≈ 0.251 µM) for the first, 0.1 µg/mL (≈ 0.269 µM) for the second.

Compared with `Cc1c(C(=O)OC(C)C)oc2cc(-c3ccccc3)cc(O)c12`, `Cc1c(C(=O)C(C)C)oc2cc(-c3ccccc3)cc(O)c12` is 6.8-fold higher in EC50: 0.06 µg/mL (≈ 0.193 µM) for the first, 0.41 µg/mL (≈ 1.39 µM) for the second.

Compared with `Cc1c(C(=O)C(C)(C)C)oc2cc(-c3ccccc3)cc(O)c12`, `CC(=O)c1oc2cc(-c3ccccc3)cc(O)c2c1C` is 5.1-fold lower in EC50: 0.41 µg/mL (≈ 1.33 µM) for the first, 0.08 µg/mL (≈ 0.3 µM) for the second.

Compared with `COc1ccc(CCOC(=O)c2oc3cc(-c4ccccc4)cc(O)c3c2C)cc1`, `COc1ccc(C(=O)c2oc3cc(-c4ccccc4)cc(O)c3c2C)cc1` is 14-fold higher in EC50: 0.02 µg/mL (≈ 0.0497 µM) for the first, 0.28 µg/mL (≈ 0.781 µM) for the second.

First: CCCCC(=O)c1oc2cc(-c3ccccc3)cc(O)c2c1C
Second: CCCC(=O)c1oc2cc(-c3ccccc3)cc(O)c2c1C
The EC50 of the first is 3.4-fold higher: 2 µg/mL (≈ 6.49 µM) for the first, 0.59 µg/mL (≈ 2 µM) for the second.

First: Cc1c(C(=O)c2ccc(Oc3ccccc3)cc2)oc2cc(-c3ccccc3)cc(O)c12
Second: Cc1c(C(=O)c2ccccc2)oc2cc(-c3ccccc3)cc(O)c12
The EC50 of the first is higher: > 4 µg/mL for the first, 0.6 µg/mL (≈ 1.83 µM) for the second.

Going from `COc1ccc(C(=O)c2oc3cc(-c4ccccc4)cc(O)c3c2C)cc1OC` to `COc1ccc(OC)c(C(=O)c2oc3cc(-c4ccccc4)cc(O)c3c2C)c1`, the EC50 falls from 0.45 µg/mL (≈ 1.16 µM) to 0.09 µg/mL (≈ 0.232 µM) (5-fold).

First: Cc1c(C(=O)c2cccc(OC(C)C)c2)oc2cc(-c3ccccc3)cc(O)c12
Second: Cc1c(C(=O)c2cccc(CN(C)C)c2)oc2cc(-c3ccccc3)cc(O)c12
The EC50 of the first is 3.9-fold higher: 0.35 µg/mL (≈ 0.906 µM) for the first, 0.09 µg/mL (≈ 0.233 µM) for the second.

`Cc1c(C(=O)c2ccc(N(C)C)cc2)oc2cc(-c3ccccc3)cc(O)c12` and `Cc1c(C(=O)c2ccc(CN(C)C)cc2)oc2cc(-c3ccccc3)cc(O)c12` cannot be ordered by EC50: > 4 µg/mL for the first, > 4 µg/mL for the second.

Compared with `Cc1c(C(=O)c2cnc3ccccc3c2)oc2cc(-c3ccccc3)cc(O)c12`, `Cc1c(C(=O)c2ccc(F)c(F)c2)oc2cc(-c3ccccc3)cc(O)c12` is lower in EC50: > 4 µg/mL for the first, 0.4 µg/mL (≈ 1.1 µM) for the second.

Going from `COc1ccc(C(=O)c2oc3cc(-c4ccccc4)cc(O)c3c2C)c(C(F)(F)F)c1` to `COc1cc(C(F)(F)F)ccc1C(=O)c1oc2cc(-c3ccccc3)cc(O)c2c1C`, the EC50 falls from 0.4 µg/mL (≈ 0.938 µM) to 0.26 µg/mL (≈ 0.61 µM) (1.5-fold).

`Cc1c(C(=O)c2cccc(C(F)(F)F)c2)oc2cc(-c3ccccc3)cc(O)c12` and `CCc1ccc(C(=O)c2oc3cc(-c4ccccc4)cc(O)c3c2C)cc1` cannot be ordered by EC50: > 4 µg/mL for the first, > 4 µg/mL for the second.

Compared with `COc1ccc(CCOC(=O)c2oc3cc(-c4ccccc4)cc(O)c3c2C)cc1OC`, `COc1ccc(C(=O)c2oc3cc(-c4ccccc4)cc(O)c3c2C)c(OC)c1` is 1.9-fold higher in EC50: 0.021 µg/mL (≈ 0.0486 µM) for the first, 0.04 µg/mL (≈ 0.103 µM) for the second.

Compared with `Cc1c(C(=O)c2cccs2)oc2cc(-c3ccccc3)cc(O)c12`, `Cc1c(C(=O)c2nccs2)oc2cc(-c3ccccc3)cc(O)c12` is 5-fold lower in EC50: 2 µg/mL (≈ 5.98 µM) for the first, 0.4 µg/mL (≈ 1.19 µM) for the second.

Compared with `Cc1ncsc1CCOC(=O)c1oc2cc(-c3ccccc3)cc(O)c2c1C`, `Cc1c(C(=O)O)oc2cc(-c3ccccc3)cc(O)c12` is higher in EC50: 0.055 µg/mL (≈ 0.14 µM) for the first, > 4 µg/mL for the second.

First: Cc1c(C(=O)C2CCCCC2)oc2cc(-c3ccccc3)cc(O)c12
Second: Cc1c(C(=O)c2cncnc2)oc2cc(-c3ccccc3)cc(O)c12
The EC50 of the first is 1.6-fold lower: 0.45 µg/mL (≈ 1.35 µM) for the first, 0.7 µg/mL (≈ 2.12 µM) for the second.

`Cc1c(C(=O)Cc2ccccc2)oc2cc(-c3ccccc3)cc(O)c12` and `Cc1c(C(=O)CCc2ccccc2)oc2cc(-c3ccccc3)cc(O)c12` cannot be ordered by EC50: > 4 µg/mL for the first, > 4 µg/mL for the second.

`Cc1c(C(=O)c2ccccc2-c2ccccc2)oc2cc(-c3ccccc3)cc(O)c12` showed an EC50 of 0.1 µg/mL (≈ 0.247 µM).
